Source: ChEMBL document CHEMBL1140335, “"Reversine" and its 2-substituted adenine derivatives as potent and selective A3 adenosine receptor antagonists” (J Med Chem, 2005)

Experiments:
[1] = molecular target: T1, Adenosine receptor A1 (Homo sapiens) (UniProt P30542); assay: (§1) Percent inhibition of [3H]DPCPX binding to human adenosine A1 receptor expressed in CHO cells at 10 uM; type: cell-based
T1 sequence (whole entry): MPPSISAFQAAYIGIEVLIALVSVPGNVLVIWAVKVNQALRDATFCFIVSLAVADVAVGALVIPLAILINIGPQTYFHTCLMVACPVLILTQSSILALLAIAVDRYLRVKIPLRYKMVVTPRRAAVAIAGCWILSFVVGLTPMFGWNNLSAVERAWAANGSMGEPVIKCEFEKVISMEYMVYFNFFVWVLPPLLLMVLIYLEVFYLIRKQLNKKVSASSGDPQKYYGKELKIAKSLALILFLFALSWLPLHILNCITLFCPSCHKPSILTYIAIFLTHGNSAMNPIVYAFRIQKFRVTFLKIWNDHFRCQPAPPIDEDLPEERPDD
Procedure, shortened: (§2)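 Test ligand at a single 10 μM was run against 0.5 nM [3H]DPCPX on membranes (20 μg protein) from CHO cells stably expressing human A1 receptor, in 50 mM Tris-HCl, pH 7.4, for 60 min at 25°C. Nonspecific binding was defined with 10 μM NECA. Filtration was on GF/B, with scintillation counting. Results are percent displacement of radioligand.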

[2] = molecular target: T2, Adenosine receptor A3 (Homo sapiens, UniProt P0DMS8); assay: biochemical; type: cell-based, CHO
T2 sequence (P0DMS8 whole entry): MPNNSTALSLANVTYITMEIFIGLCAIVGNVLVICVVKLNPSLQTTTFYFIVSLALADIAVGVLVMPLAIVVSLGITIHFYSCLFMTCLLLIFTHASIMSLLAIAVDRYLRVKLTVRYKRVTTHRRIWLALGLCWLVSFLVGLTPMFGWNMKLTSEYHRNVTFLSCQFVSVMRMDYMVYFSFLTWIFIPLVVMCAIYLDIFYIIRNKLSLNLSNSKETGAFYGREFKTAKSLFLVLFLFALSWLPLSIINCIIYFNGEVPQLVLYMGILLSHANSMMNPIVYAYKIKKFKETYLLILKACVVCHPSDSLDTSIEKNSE

[3] = molecular target: T3, Adenosine receptor A2a (Homo sapiens, UniProt P29274); assay: Percent inhibition of [3H]-ZM241385 binding to human adenosine A2A receptor expressed in CHO cells at 10 uM
T3 sequence (P29274 whole entry): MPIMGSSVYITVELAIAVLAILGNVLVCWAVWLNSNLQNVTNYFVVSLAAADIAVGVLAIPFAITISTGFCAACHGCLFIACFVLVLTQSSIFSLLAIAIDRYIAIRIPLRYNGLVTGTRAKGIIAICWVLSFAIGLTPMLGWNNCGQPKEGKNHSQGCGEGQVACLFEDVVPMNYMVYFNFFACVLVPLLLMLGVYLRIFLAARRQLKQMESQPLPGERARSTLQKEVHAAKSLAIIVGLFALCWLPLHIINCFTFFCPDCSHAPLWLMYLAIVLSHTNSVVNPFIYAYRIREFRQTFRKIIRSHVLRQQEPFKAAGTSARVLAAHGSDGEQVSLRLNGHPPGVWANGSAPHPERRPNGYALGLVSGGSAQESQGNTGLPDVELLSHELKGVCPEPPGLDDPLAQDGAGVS

[4] = molecular target: T4, Adenosine receptor A1 (Homo sapiens, UniProt P30542); type: cell-based, CHO
T4 sequence (P30542 whole entry): T1 sequence (whole entry)

[5] = molecular target: T4, Adenosine receptor A1; assay: Percent inhibition of [3H]-DPCPX binding to human adenosine A1 receptor expressed in CHO cells at 10 uM; type: cell-based; procedure, shortened: as §2
[6] = molecular target: T3, Adenosine receptor A2a; type: cell-based, CHO
[7] = molecular target: T4, Adenosine receptor A1; assay: Binding affinity for human adenosine A1 receptor
Procedure, shortened: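 Membranes from CHO cells stably expressing human A1 receptor (20 μg protein) were incubated with 0.5 nM [3H]DPCPX in 50 mM Tris-HCl, pH 7.4, for 60 min at 25°C. Nonspecific binding was defined with 10 μM NECA. Bound label was collected by GF/B filtration and counted by scintillation.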

[8] = molecular target: T3, Adenosine receptor A2a; assay: Percent inhibition of […] binding to human adenosine A2A receptor expressed in CHO cells at 10 uM; type: cell-based
[9] = molecular target: T4, Adenosine receptor A1; assay: as §1; type: cell-based; procedure, shortened: as §2

SMILES | inhibition [1] [%] | Ki [2] [nM] | inhibition [3] [%] | further results
c1nc2nc(Nc3ccc(N4CCOCC4)cc3)[nH]c(NC3CCCCCC3)c-2n1 | 6 | 420 | 38 | 
CCNc1[nH]c(Nc2ccc(N3CCOCC3)cc2)nc2ncnc1-2 | 23 | 1530 | 16 | 
c1nc2nc(Nc3ccc(N4CCOCC4)cc3)[nH]c(NC3CCC3)c-2n1 | 29 | 1810 | 18 | 
CCNc1nc(NC2CCCCC2)c2[nH]cnc2n1 | 51 | 1120 | 42 | 
c1ccc(Nc2nc3ncnc-3c(NC3CCCCCCC3)[nH]2)cc1 |  | 340 |  | Ki [5]: 4470 nM
c1ccc2cc(Nc3nc4ncnc-4c(NC4CCCCC4)[nH]3)ccc2c1 | 39 |  | 52 | 
CC(C)N(C)c1nc2c(NC3CC4CC3CC4O)ncnc2n1C (configuration not stated) |  |  |  | Ki [7]: 1.7 nM
Cn1cnc2c(NC3CCCCCC3)nc(Nc3ccccc3)nc21 |  | 960 |  | Ki [6]: 2950 nM; Ki [4]: 1940 nM
c1ccc(CCNc2nc(NC3CCCCC3)c3[nH]cnc3n2)cc1 |  | 1460 |  | inhibition [8]: 46%; Ki [9]: 3170 nM
c1ccc2cc(Nc3nc(NC4CCCCC4)c4[nH]cnc4n3)ccc2c1 |  | 2420 |  | 
c1ccc(CNc2nc(NC3CCCCC3)c3[nH]cnc3n2)cc1 | 42 | 920 | 34 | 
c1nc2nc(Nc3ccc(N4CCOCC4)cc3)[nH]c(NC3CCCC3)c-2n1 | 22 | 1390 | 20 | 
c1nc2nc(Nc3ccc(N4CCOCC4)cc3)[nH]c(NC3CCCCCCC3)c-2n1 | 0 | 2770 | 17 | 
c1nc2nc(Nc3ccc(N4CCOCC4)cc3)nc(NC3CCCCC3)c2[nH]1 [REVERSINE] |  | 660 |  | Ki [6]: > 10000 nM; Ki [4]: > 10000 nM
c1nc2nc(Nc3ccc(N4CCOCC4)cc3)nc(NC3CC3)c2[nH]1 | 22 | 1870 | 25 | 
c1ccc(-c2ccc(Nc3nc4ncnc-4c(NC4CCCCC4)[nH]3)cc2)cc1 | 14 | 5400 | 22 | 
c1nc2c(NC3CCCCC3)nc(Nc3ccc(N4CCCCC4)cc3)nc2[nH]1 | 16 | 1570 |  | inhibition [8]: 50%

Further compounds by falling Ki [2], results first:

inhibition [1] [%] | Ki [2] [nM] | inhibition [3] [%] | SMILES | further results
 | 134 |  | c1ccc(Sc2nc3ncnc-3c(NC3CCCCC3)[nH]2)cc1 | 
 | 122 |  | c1nc2nc(Nc3ccc(N4CCOCC4)cc3)nc(NC3CC4CCC3C4)c2[nH]1 (configuration not stated) | 
 | 74 | 25 | c1ccc(Oc2nc(NC3CC4CCC3C4)c3nc[nH]c3n2)cc1 (configuration not stated) | Ki [4]: 1470 nM
 | 70 |  | CN(C)c1ccc(Nc2nc(NC3CCCCC3)c3[nH]cnc3n2)cc1 | Ki [6]: 6100 nM; Ki [4]: 3900 nM
 | 70 |  | Cn1cnc2c(NC3CCCCC3)nc(Nc3ccccc3)nc21 | Ki [6]: 1200 nM; Ki [4]: 1880 nM
 | 51 |  | c1ccc(Nc2nc3ncnc-3c(NC3CCCCC3)[nH]2)cc1 | Ki [6]: 1700 nM; Ki [9]: 2730 nM
 | 42 |  | c1ccc(Nc2nc(NC3CCCCCC3)c3[nH]cnc3n2)cc1 | Ki [6]: 4120 nM; Ki [4]: 1720 nM
